In the library only some 2.8% were active in any assay of this set; here they are far more common.
Mcl1-Bid inh: Mcl-1/Bid binding inhibitors, primary screen, biochemical, TR-FRET, 1536-well. TR-FRET Mcl-1/Bid-Dy647 peptide binding. hit rate 0.97% among 220,000. inhibition, % at 21.7 µM. Induced myeloid leukemia cell differentiation protein Mcl-1 (Homo sapiens), Q07820. AID 1021, 2008;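 active means compounds that cut the binding signal by more than half at the single screening dose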;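 further: His-tagged Mcl-1 with europium anti-His antibody binding Bid BH3 peptide; 0% = Mcl-1 plus peptide wells and 100% = peptide-only wells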
Target sequence (Q07820 whole entry, looked up): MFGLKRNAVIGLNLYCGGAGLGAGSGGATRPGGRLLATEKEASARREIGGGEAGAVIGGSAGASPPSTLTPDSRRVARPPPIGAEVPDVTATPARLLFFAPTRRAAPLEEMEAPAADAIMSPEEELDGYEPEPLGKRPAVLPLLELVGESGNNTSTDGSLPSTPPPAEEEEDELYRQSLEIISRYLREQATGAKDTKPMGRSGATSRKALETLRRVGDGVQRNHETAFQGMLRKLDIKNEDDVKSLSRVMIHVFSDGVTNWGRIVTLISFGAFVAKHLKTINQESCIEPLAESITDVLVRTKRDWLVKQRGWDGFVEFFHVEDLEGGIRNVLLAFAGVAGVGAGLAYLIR
Arbovirus inh: antivirals against arbovirus infection, primary screen, cell-based, full library, 10K replicate subset. hit rate 0.37% among 200,000. AID 1251, 2008. inhibition, % at 10 µM. arbovirus infection cell-based antiviral screen; in the data active means inhibition above about 30%
Mcl1-Noxa inh: Mcl-1/Noxa binding inhibitors, primary screen, biochemical, TR-FRET, 1536-well. inhibition, % at 21.7 µM. hit rate 1.5% among 220,000. TR-FRET Mcl-1/Noxa peptide binding, 2 h. AID 1022, 2008;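 active means compounds that cut the protein-peptide binding signal by more than 50% relative to plate controls in a single-dose test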;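 further: His-tagged Mcl-1 with rhodamine Noxa BH3 peptide and terbium anti-His antibody; 0% = Mcl-1 plus Noxa peptide wells and 100% = peptide-only wells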
Calpain2 inh: inhibitors of pig calpain II, primary screen, biochemical, fluorogenic peptide substrate, 1536-well; purified calpain II, 30 min; inhibition, % at 16 µM; hit rate 0.37% among 220,000; AID 1236, 2008;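 active means inhibition above about 50%, limit read from the data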
Biofilm kill mix: clotrimazole potentiators killing C. albicans biofilm, primary screen, 4-compound mixtures; C. albicans biofilm persisters + clotrimazole, fluorescence viability; primary screen in compound mixtures of four per well; inhibition, % at 7.6 µM; hit rate 0.02% among 120,000; AID 1242, 2008;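 active means inhibition above 30.3% in the primary screen of four-compound pools, then above 30% when the compound was retested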;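 further: compounds exposed to preformed 24 h biofilms for 48 h; 0% = untreated biofilm control and 100% = clotrimazole plus chlorhexidine kill blank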
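Assay system: C. albicans biofilms / Medium: RPMI/MOPS medium, pH 7.0 / Schedule: biofilm formation 24 h, compound exposure 48 h, 37 °C / Measured by: Alamar Blue fluorescence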
Bim-Mcl-1: inhibitors of Bim peptide binding to Mcl-1, primary screen, biochemical, bead-based flow cytometry, multiplex | Bim peptide-Mcl-1 binding | hit rate 0.1% among 190,000 | Induced myeloid leukemia cell differentiation protein Mcl-1 (Homo sapiens), Q07820 | inhibition, % at 10 µM | AID 1009, 2008; in the data active means inhibition above about 40%;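 further: 0% = no compound tracer wells and 100% = peptide blocker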
Active calls of the source: *.

`Cc1cc(C)cc(OCC(=O)N/N=C/c2ccccn2)c1` gave Mcl1-Bid inh -48.5, Mcl1-Noxa inh -12.8, Calpain2 inh -6.4 and Biofilm kill mix 24.6.
CCN(CC)CCNC(=O)c1c(O)c2cc(OC)c(OC)cc2[nH]c1=O was read as Mcl1-Bid inh 2.0, Arbovirus inh 5.9, Mcl1-Noxa inh 37.4, Calpain2 inh -67.8 and Bim-Mcl-1 -1.0.
CCOC(=O)c1ccc(N2N=C(C)/C(=C/C=C/c3ccco3)C2=O)cc1 was read as Mcl1-Bid inh -13.3, Arbovirus inh -6.3, Mcl1-Noxa inh 31.8, Calpain2 inh -26.4, Biofilm kill mix -1.1 and Bim-Mcl-1 0.0.
`Cc1ccc(C(=O)OCc2nnc(-c3ccccc3)o2)o1` gave Mcl1-Bid inh -15.7, Arbovirus inh 1.4, Mcl1-Noxa inh 10.4, Calpain2 inh -334.3 and Bim-Mcl-1 -4.0.
`Cn1cccc1/C=C1\SC(=S)N(CC(=O)O)C1=O` gave Mcl1-Bid inh -54.3, Arbovirus inh 4.2, Mcl1-Noxa inh 12.6, Calpain2 inh 7.8, Biofilm kill mix 11.2 and Bim-Mcl-1 0.0.
Screening COCCCn1c(C)nnc1-c1cnn(-c2ccccc2)c1N returned Mcl1-Bid inh -38.1, Arbovirus inh 12.8, Mcl1-Noxa inh 15.9, Calpain2 inh -8.5, Biofilm kill mix -1.4 and Bim-Mcl-1 1.0.
For O=C(NC(=S)Nc1cc(-c2nc3ccccc3[nH]2)ccc1Cl)c1ccc2c(c1)OCO2 the results were Mcl1-Bid inh 58.8*, Arbovirus inh -31.2, Mcl1-Noxa inh 0.7, Calpain2 inh -39.0, Biofilm kill mix 8.1 and Bim-Mcl-1 -8.0.
O=C(NNC(=O)c1cc(OCC(F)(F)F)ccc1OCC(F)(F)F)c1cccc(C(F)(F)F)c1 was read as Mcl1-Bid inh 3.0, Arbovirus inh -15.5, Mcl1-Noxa inh 5.0, Calpain2 inh 91.6* and Bim-Mcl-1 -8.0.
`O=C(O)/C=C/C(=O)Nc1ccc(Oc2ccc(NC(=O)/C=C/C(=O)O)cc2)cc1` gave Mcl1-Bid inh -21.0, Arbovirus inh 0.9, Mcl1-Noxa inh 65.8*, Calpain2 inh -36.9, Biofilm kill mix 15.1 and Bim-Mcl-1 0.0.
For Fc1ccc(NC(=S)NCCc2ccc(Cl)cc2)cc1 the results were Mcl1-Bid inh -16.8, Arbovirus inh -15.5, Mcl1-Noxa inh 21.9, Calpain2 inh 9.8, Biofilm kill mix 16.9 and Bim-Mcl-1 0.0.
`O=C(O)C1CCN(C(=O)c2ccccc2Cl)CC1` gave Mcl1-Bid inh -2.8, Arbovirus inh 4.9, Mcl1-Noxa inh -1.7, Calpain2 inh -6.3 and Bim-Mcl-1 0.0.
Screening COc1ccc2c(C)cc(Sc3nnnn3-c3ccccc3)nc2c1 returned Mcl1-Bid inh -6.1, Arbovirus inh 30.9*, Mcl1-Noxa inh -3.8, Calpain2 inh 4.2, Biofilm kill mix 11.1 and Bim-Mcl-1 -4.0.
O=C(O)c1cc(N2N=C(C(F)(F)F)/C(=C/C=C/c3ccco3)C2=O)ccc1Cl was read as Mcl1-Bid inh 86.4*, Arbovirus inh 15.7, Mcl1-Noxa inh 105.5*, Calpain2 inh -6.8, Biofilm kill mix 19.9 and Bim-Mcl-1 -4.0.
Cc1cccc(CN(C)CCc2ccccn2)c1 was read as Mcl1-Bid inh 30.6, Arbovirus inh 1.2, Mcl1-Noxa inh 27.3, Calpain2 inh -6.2 and Bim-Mcl-1 -1.0.
For O=C(O)c1ccccc1NS(=O)(=O)c1cccc2cccnc12 the results were Mcl1-Bid inh -3.6, Arbovirus inh 7.5, Mcl1-Noxa inh -0.9, Calpain2 inh -12.2 and Bim-Mcl-1 -3.0.
CCn1c(SCC(=O)N/N=C/C=C/c2ccco2)nnc1-c1ccccc1 was read as Mcl1-Bid inh -37.2, Arbovirus inh -0.5, Mcl1-Noxa inh 6.0, Calpain2 inh 31.3, Biofilm kill mix 8.7 and Bim-Mcl-1 1.0.
CCOc1ccc2nc(NC(=O)C3CCCN(S(=O)(=O)c4cccc5nonc45)C3)sc2c1 (stereo not drawn) was read as Mcl1-Bid inh 59.4*, Arbovirus inh 4.7, Mcl1-Noxa inh 45.4, Calpain2 inh -113.9 and Bim-Mcl-1 -6.0.
`N#Cc1c(NC(=O)CSc2nnc(-c3ccccc3)o2)sc2c1CCCC2` gave Mcl1-Bid inh 18.9, Arbovirus inh 31.7*, Mcl1-Noxa inh -5.6, Calpain2 inh 35.6 and Bim-Mcl-1 0.0.

Source: PubChem (several laboratories)
